# Measured values gathered from unrelated publications.
# Target: Misshapen-like kinase 1 (MINK1, Homo sapiens, UniProt Q8N4C8)
SMILES,observed,technique,concentration,remaining binding
CNC(=O)[C@@H]1CC[C@@H](n2c(-c3ccc4cnccc4c3)nc3ccc(C(=O)NCc4cccc(C(N)=O)c4)cc32)C1,binding,competition with immobilised ligand,1 µM,94%
O=C(NCC1CCOCC1)c1n[nH]cc1NC(=O)c1c(F)cccc1F,binding,competition with immobilised ligand,1 µM,77%
C[C@H]1CCN(c2nccc(-c3cnn4ncccc34)n2)C1,binding,,1 µM,71%
c1cncc(-c2cccc(Nc3nccc(NC4CCCCC4)n3)c2)c1,binding,competition with immobilised ligand,10 µM,4.8%
O=C(c1ccc(Nc2ncc(Cl)c(-c3ccc(Cl)s3)n2)cc1)N1CCC(N2CCCC2)CC1,binding,competition with immobilised ligand,1 µM,17%
c1cnn2ncc(-c3ccnc(N4CCC45COC5)n3)c2c1,binding,,1 µM,68%
Cc1cnc(Nc2ccc(C(=O)N3CCC(N4CCCC4)CC3)cc2)nc1-c1cc2ccccc2s1,binding,competition with immobilised ligand,1 µM,40%
O=C(O)[C@H]1[C@H](Cn2nnc3ccccc3c2=O)CC[C@@H]1C(=O)c1ccc(OCCC2CCOCC2)cc1,cell-free assay,competition with immobilised ligand,1 µM,100%
N[C@@H]1CCN(c2nccc(-c3cnn4ncccc34)n2)C1,binding,,1 µM,96%
CC(C)(O)c1cncc(-c2nc3ccc(F)cc3n2C2CC2)c1,cell-free assay,competition with immobilised ligand,1 µM,100%
O=C(c1ccc(Nc2ncc(Cl)c(-c3cc4ccccc4s3)n2)cc1)N1CCC(N2CCCC2)CC1,binding,competition with immobilised ligand,1 µM,42%
CN(C)c1ncc(F)c(-c2cnn3ncccc23)n1,binding,,1 µM,80%
CC(=O)C1=C(C)N(c2cccc(C(F)(F)F)c2)C(=O)N[C@@H]1c1ccc(C#N)nc1,cell-free assay,competition with immobilised ligand,1 µM,100%
CCN1CCN(Cc2ccc(C(=O)Nc3ccc(C)c(Oc4ccc5c(c4)CC(=O)N5)c3)cc2C(F)(F)F)CC1,binding,competition with immobilised ligand,1 µM,100%
CN(C)c1nccc(-c2cnc3ncccn23)n1,binding,,1 µM,82%
Nc1ncc2c(n1)-c1c([nH]c3ccc(C#CC4CC4)cc13)CCCC2,binding,competition with immobilised ligand,1 µM,94%
CSc1cccnc1N1CCN(Cc2nc3ccccc3[nH]2)CC1,cell-free assay,competition with immobilised ligand,1 µM,89%
CN(CCCC(F)(F)F)c1nccc(-c2cnn3ncccc23)n1,binding,,1 µM,100%
C[C@H](c1cccc(C#N)c1)n1cc(Cl)cc(C(N)=O)c1=N,cell-free assay,competition with immobilised ligand,1 µM,88%
COc1cnc(Nc2cccc(S(N)(=O)=O)c2)nc1N1CCN(c2ccccc2)C(=O)C1,binding,competition with immobilised ligand,1 µM,78%
CC1CCCN1c1nccc(-c2cnn3ncccc23)n1 (stereo not shown),binding,,1 µM,90%
FC(F)(F)c1ccc2c(c1)nc(-c1cccnc1)n2C1CC1,cell-free assay,competition with immobilised ligand,1 µM,100%
